{"source": "paper PMC8669655", "about": "(ACS Infectious Diseases, 2021)", "key": {"E. coli BW25113 [1]": {"system": "E. coli BW25113", "experiment": "MIC assay", "type": "cell-based", "conditions": "Escherichia coli", "procedure,_shortened": "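Broth microdilution per CLSI in LB. Test compound serially diluted twofold from a 2× stock. Inoculum from a single blood-agar colony, grown in LB at 37 °C to OD600 0.5, diluted to 2.0 × 10^6 CFU/mL stock, then added 1:1. Plates sealed with breathable seal, incubated 20 h at 37 °C, 600 rpm. MIC read visually after brief centrifugation. Six growth and six sterility controls.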"}, "E. coli ATCC25922": {"system": "E. coli ATCC25922", "experiment": "Checkerboard assay with rifampicin", "type": "cell-based, Escherichia coli", "conditions": "E. coli ATCC25922 (wild-type)", "procedure,_shortened": "(§1)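 Broth microdilution checkerboard in LB: serial dilutions of test compound and rifampicin combined, in triplicate. Inoculum from a single blood-agar colony, grown in LB at 37 °C to OD600 0.5, diluted to 2.0 × 10^6 CFU/mL stock, 50 μL added per 100 μL well. Sealed plates incubated 20 h, 37 °C, 600 rpm shaking. OD600 read after resuspension. FICI from MICs alone and in combination; ≤0.5 taken as synergy.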"}, "E. coli W3110": {"system": "E. coli W3110", "experiment": "Checkerboard assay with rifampicin", "type": "cell-based, Escherichia coli", "conditions": "E. coli W3110 (wild-type)", "procedure,_shortened": "as §1"}, "E. coli 552060.1": {"system": "E. coli 552060.1", "experiment": "Checkerboard assay with rifampicin", "type": "cell-based, Escherichia coli", "conditions": "E. coli 552060.1 (wild-type clinical isolate)", "procedure,_shortened": "as §1"}, "[2]": {"system": "E. coli EQASmcr-1 (EQAS 2016 412016126)", "experiment": "Checkerboard assay with rifampicin", "type": "cell-based, Escherichia coli", "conditions": "E. coli EQASmcr-1 (polymyxin-resistant)", "procedure,_shortened": "as §1"}, "[3]": {"system": "E. coli EQASmcr-2 (EQAS 2016 KP37)", "experiment": "Checkerboard assay with rifampicin", "type": "cell-based, Escherichia coli", "conditions": "E. coli EQASmcr-2 (polymyxin-resistant)", "procedure,_shortened": "as §1"}, "[4]": {"system": "E. coli EQASmcr-3 (EQAS 2017 2013-SQ352)", "experiment": "Checkerboard assay with rifampicin", "type": "cell-based, Escherichia coli", "conditions": "E. coli EQASmcr-3 (polymyxin-resistant), listed as pentamidine (1)", "procedure,_shortened": "as §1"}, "A. baumannii ATCC17978": {"system": "A. baumannii ATCC17978", "experiment": "Checkerboard assay with rifampicin", "type": "cell-based, Acinetobacter baumannii", "conditions": "listed as pentamidine (1)", "procedure,_shortened": "as §1"}, "K. pneumoniae ATCC13883": {"system": "K. pneumoniae ATCC13883", "experiment": "Checkerboard assay with rifampicin", "type": "cell-based, Klebsiella pneumoniae", "conditions": "listed as pentamidine (1)", "procedure,_shortened": "as §1"}, "P. aeruginosa ATCC27853": {"system": "P. aeruginosa ATCC27853", "experiment": "Checkerboard assay with rifampicin", "type": "cell-based, Pseudomonas aeruginosa", "conditions": "listed as pentamidine (1)", "procedure,_shortened": "as §1"}, "E. coli BW25113 [5]": {"system": "E. coli BW25113", "experiment": "OM permeabilization assay using NPN", "type": "cell-based, Escherichia coli", "conditions": "60 min, relative to 100 μg/mL colistin", "procedure,_shortened": "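Log-phase cells (overnight LB culture diluted 50×, grown to OD600 0.5) pelleted and resuspended to OD600 1.0 in 5 mM HEPES with 20 mM glucose. Test compound serially diluted in triplicate. NPN stock (0.5 mM in acetone) diluted 12.5× in buffer and added. Fluorescence read after 60 min, ex 355 nm / em 420 nm. Uptake % = (F − buffer blank)/(colistin 100 μg/mL − blank) × 100. Compound + NPN no-cell controls included.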"}, "rat L6 muscle cell line": {"system": "rat L6 muscle cell line", "conditions": "cited from earlier work"}}, "note": "“Also recorded” adds a separate entry of the source.", "data": [{"smiles": "N=C(N)c1ccc(OCCCCCOc2ccc(C(=N)N)cc2)cc1", "note": "[compound 1, 4,4′-(Pentane-1,5-diylbis(oxy))dibenzimidamide, reference compound]", "values": [{"measurement": "MIC", "setting": "E. coli BW25113 [1]; BW25113, compound alone", "value": "≥ 200", "unit": "µg/mL"}, {"measurement": "FICI", "setting": "E. coli ATCC25922", "value": 0.313}, {"measurement": "FICI", "setting": "E. coli W3110; listed as pentamidine (1)", "value": "≤0.188"}, {"measurement": "FICI", "setting": "E. coli 552060.1", "value": 0.375}, {"measurement": "FICI", "setting": "[2]; listed as pentamidine (1)", "value": "≤0.250"}, {"measurement": "FICI", "setting": "[3]", "value": 0.375}, {"measurement": "FICI", "setting": "[4]", "value": "≤0.188"}, {"measurement": "FICI", "setting": "A. baumannii ATCC17978", "value": "≤0.125"}, {"measurement": "FICI", "setting": "K. pneumoniae ATCC13883", "value": "≤0.125"}, {"measurement": "FICI", "setting": "P. aeruginosa ATCC27853", "value": "≤0.500"}]}, {"smiles": "N=C(N)c1ccc(OCCCCCCCOc2ccc(C(=N)N)cc2)cc1", "note": "[compound 10, 4,4′-(Heptane-1,7-diylbis(oxy))dibenzimidamide]", "values": [{"measurement": "MIC", "setting": "E. coli BW25113 [1]; BW25113, compound alone", "value": 200, "unit": "µg/mL"}]}, {"smiles": "N=C(N)c1ccc(OCCCOc2ccc(C(=N)N)cc2)cc1", "note": "[compound 9, 4,4′-(Propane-1,3-diylbis(oxy))dibenzimidamide]", "values": [{"measurement": "MIC", "setting": "E. coli BW25113 [1]; BW25113, compound alone", "value": "≥ 200", "unit": "µg/mL"}]}, {"smiles": "N=C(N)c1ccc(OCCSCCOc2ccc(C(=N)N)cc2)cc1", "note": "[compound 15, 4,4′-((Thiobis(ethane-2,1-diyl))bis(oxy))dibenzimidamide]", "values": [{"measurement": "MIC", "setting": "E. coli BW25113 [1]; BW25113, compound alone", "value": "> 200", "unit": "µg/mL"}]}, {"smiles": "N=C(N)c1ccc(OCc2cccc(COc3ccc(C(=N)N)cc3)c2)cc1", "note": "[compound 22, 4,4′-((1,3-Phenylenebis(methylene))bis(oxy))dibenzimidamide]", "values": [{"measurement": "MIC", "setting": "E. coli BW25113 [1]; BW25113, 20 h, compound alone", "value": "> 200", "unit": "µg/mL"}, {"measurement": "FICI", "setting": "E. coli ATCC25922", "value": 0.094}, {"measurement": "FICI", "setting": "E. coli W3110", "value": 0.313}, {"measurement": "FICI", "setting": "E. coli 552060.1", "value": 0.250}, {"measurement": "FICI", "setting": "[2]", "value": 0.188}, {"measurement": "FICI", "setting": "[3]", "value": 0.313}, {"measurement": "NPN uptake (OM disruption), in words", "setting": "E. coli BW25113 [5]", "value": "dose-dependent increase in the fluorescent signal; also recorded: stronger effect than PMBN"}]}, {"smiles": "N=C(N)c1ccc(OCCS(=O)(=O)CCOc2ccc(C(=N)N)cc2)cc1", "note": "[compound 16, 4,4′-((Sulfonylbis(ethane-2,1-diyl))bis(oxy))dibenzimidamide]", "values": [{"measurement": "MIC", "setting": "E. coli BW25113 [1]; BW25113, compound alone", "value": "> 200", "unit": "µg/mL"}]}, {"smiles": "N=C(N)c1cccc(OCc2ccc(COc3cccc(C(=N)N)c3)cc2)c1", "note": "[compound 23b, 3,3′-[1,4-Phenylenebis(methyleneoxy)]dibenzenecarboximidamide]", "values": [{"measurement": "FICI", "setting": "E. coli ATCC25922", "value": 0.156}]}, {"smiles": "N=C(N)c1ccc(OCc2ccc3ccc(COc4ccc(C(=N)N)cc4)cc3c2)cc1", "note": "[compound 24, 4,4′-((Naphthalene-2,7-diylbis(methylene))bis(oxy))dibenzimidamide]", "values": [{"measurement": "toxicity against a rat L6 muscle cell line", "setting": "rat L6 muscle cell line", "value": "significant toxicity"}]}, {"smiles": "N=C(N)c1ccc(OCc2ccccc2COc2ccc(C(=N)N)cc2)cc1", "note": "[compound 21, 4,4′-((1,2-Phenylenebis(methylene))bis(oxy))dibenzimidamide]", "values": [{"measurement": "MIC", "setting": "E. coli BW25113 [1]; BW25113, 20 h, compound alone", "value": "> 200", "unit": "µg/mL"}, {"measurement": "NPN uptake (OM disruption), in words", "setting": "E. coli BW25113 [5]", "value": "dose-dependent increase in the fluorescent signal"}]}]}
